Test results published in ChEMBL document CHEMBL1137688, “Design, synthesis and antibacterial activity of novel actinonin derivatives containing benzimidazole heterocycles” (2009).
Converted amounts (≈) assume the structure as drawn.

How the values were obtained:
Format in all cases: functional
[1] = system: Staphylococcus aureus; experiment: Antimicrobial activity against Staphylococcus aureus CMCC 26112 after 24 hrs by broth microdilution method; conditions: CMCC 26112, 24 h
Outline: (§1)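 Broth microdilution in Mueller-Hinton broth. Compounds tested across a doubling-dilution series, with cefoperazone as the positive control. Plates incubated 24 h at 37 °C. MIC taken as the lowest concentration showing no visible bacterial growth.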

[2] = system: Klebsiella pneumoniae; experiment: Antimicrobial activity against Klebsiella pneumoniae CMCC 46117 after 24 hrs by broth microdilution method; conditions: CMCC 46117, 24 h; outline: as §1
[3] = system: Micrococcus luteus; experiment: Antimicrobial activity against Sarcina lutea CMCC 28001 after 24 hrs by broth microdilution method; conditions: CMCC 28001, 24 h; outline: as §1

| SMILES | MIC [1] | MIC [2] | MIC [3] |
| --- | --- | --- | --- |
| CCCC[C@H](CC(=O)NO)C(=O)N[C@H](c1nc2cc(C(=O)NC3CCCCC3)ccc2[nH]1)C(C)C | 64 µg/mL (≈ 132 µM) | 32 µg/mL (≈ 65.9 µM) | 64 µg/mL (≈ 132 µM) |
| CCCC[C@H](CC(=O)NO)C(=O)N[C@H](c1nc2cc(C(=O)Nc3ccc(OC)cc3)ccc2[nH]1)C(C)C | 32 µg/mL (≈ 62.8 µM) | 16 µg/mL (≈ 31.4 µM) | 16 µg/mL (≈ 31.4 µM) |
| CCCC[C@H](CC(=O)NO)C(=O)N[C@H](c1nc2cc(C(=O)N3CCOCC3)ccc2[nH]1)C(C)C | 16 µg/mL (≈ 33.8 µM) | 8 µg/mL (≈ 16.9 µM) | 16 µg/mL (≈ 33.8 µM) |
| CCN1CCN(C(=O)N[C@@H](C(=O)N[C@@H]2C(=O)N3C(C(=O)O)=C(CSc4nnnn4C)CS[C@H]23)c2ccc(O)cc2)C(=O)C1=O [CEFOPERAZONE] | 0.25 µg/mL (≈ 0.387 µM) | 0.25 µg/mL (≈ 0.387 µM) | 0.25 µg/mL (≈ 0.387 µM) |
| CCCC[C@H](CC(=O)NO)C(=O)N[C@H](c1nc2cc(C(=O)N3CCCCC3)ccc2[nH]1)C(C)C | > 64 µg/mL | 8 µg/mL (≈ 17 µM) | > 64 µg/mL |

Other lines, results leading:

| MIC [1] | MIC [2] | MIC [3] | SMILES |
| --- | --- | --- | --- |
| 8 µg/mL (≈ 20.5 µM) | 8 µg/mL (≈ 20.5 µM) | 8 µg/mL (≈ 20.5 µM) | CCCC[C@H](CC(=O)NO)C(=O)N[C@H](c1nc2cc(OC)ccc2[nH]1)C(C)C |
| 2 µg/mL (≈ 5.55 µM) | 0.5 µg/mL (≈ 1.39 µM) | 4 µg/mL (≈ 11.1 µM) | CCCC[C@H](CC(=O)NO)C(=O)N[C@H](c1nc2ccccc2[nH]1)C(C)C |
| 8 µg/mL (≈ 21.4 µM) | 4 µg/mL (≈ 10.7 µM) | 8 µg/mL (≈ 21.4 µM) | CCCC[C@H](CC(=O)NO)C(=O)N[C@H](c1nc2cc(C)ccc2[nH]1)C(C)C |
